Data reported in ChEMBL document CHEMBL4219099, “Design, synthesis and biological evaluation of novel 7-azaspiro[3.5]nonane derivatives as GPR119 agonists” (Bioorg Med Chem, 2018).
≈ marks a conversion by molar mass, not a printed value.

Key:
[1] = target: T1, Glucose-dependent insulinotropic receptor (Homo sapiens, UniProt Q8TDV5); test: Agonist activity at human GPR119 expressed in Flp-In-T-Rex-HEK293 cells assessed as increase in intracellular cAMP level after 30 mins by HTRF assay; type: functional, cell-based
T1 sequence (Q8TDV5 whole entry): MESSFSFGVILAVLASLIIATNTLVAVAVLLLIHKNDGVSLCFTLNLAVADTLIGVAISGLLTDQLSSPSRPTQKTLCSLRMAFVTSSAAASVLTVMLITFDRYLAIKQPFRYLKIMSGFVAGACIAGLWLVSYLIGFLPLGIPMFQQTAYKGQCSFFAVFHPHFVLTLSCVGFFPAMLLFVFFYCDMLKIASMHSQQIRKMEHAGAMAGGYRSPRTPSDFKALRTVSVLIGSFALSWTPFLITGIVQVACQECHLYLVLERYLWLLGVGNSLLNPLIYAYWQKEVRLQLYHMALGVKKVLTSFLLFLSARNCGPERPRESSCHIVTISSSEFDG
Method in brief: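 Flp-In-T-Rex-HEK293 cells overexpressing human GPR119, tetracycline-induced 24 h, plated at 5000 cells/well in D-MEM with 1 mM IBMX and 0.01% BSA, then exposed to compound 30 min at 37 °C. cAMP read with HiRange HTRF kit. Basal cAMP subtracted from stimulated level; EC50 taken as concentration giving 50% of maximal response, fitted from dose-response curves.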

[2] = Solubility of the compound in fasted state simulated intestinal fluid incubated for 2 hrs in shaker and subsequently incubated at 37 degC for 22 hrs in water bath by HPLC analysis; type: physicochemical
Method in brief: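 FaSSIF (pH 6.5) with excess compound shaken at 25 °C for 2 h, then held at 37 °C for 22 h. Centrifuged at 3000 and 11000 rpm, 10 min. Supernatant diluted with 50% aqueous acetonitrile or acetonitrile/methanol 1:1. Concentration by reversed-phase HPLC: 0.1% phosphoric acid/acetonitrile, column 40 °C, UV 210 nm.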

[3] = Aqueous solubility of the compound in pH 6.8 phosphate buffer after 24 hrs by HPLC analysis; type: physicochemical
Method in brief: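 Excess solid shaken in pH 6.8 phosphate buffer at 25 °C for 24 h. Suspension centrifuged at 3000 and 11000 rpm, 10 min each. Supernatant diluted in 50% aqueous acetonitrile and quantified by reversed-phase HPLC (0.1% phosphoric acid/acetonitrile, column 40 °C, UV 210 nm).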

Cytochrome P450 2C19 = Cytochrome P450 2C19 (Homo sapiens, UniProt P33261); test: Inhibition of CYP2C19 in human liver microsomes; type: ADME
Sequence of Cytochrome P450 2C19 (P33261 whole entry): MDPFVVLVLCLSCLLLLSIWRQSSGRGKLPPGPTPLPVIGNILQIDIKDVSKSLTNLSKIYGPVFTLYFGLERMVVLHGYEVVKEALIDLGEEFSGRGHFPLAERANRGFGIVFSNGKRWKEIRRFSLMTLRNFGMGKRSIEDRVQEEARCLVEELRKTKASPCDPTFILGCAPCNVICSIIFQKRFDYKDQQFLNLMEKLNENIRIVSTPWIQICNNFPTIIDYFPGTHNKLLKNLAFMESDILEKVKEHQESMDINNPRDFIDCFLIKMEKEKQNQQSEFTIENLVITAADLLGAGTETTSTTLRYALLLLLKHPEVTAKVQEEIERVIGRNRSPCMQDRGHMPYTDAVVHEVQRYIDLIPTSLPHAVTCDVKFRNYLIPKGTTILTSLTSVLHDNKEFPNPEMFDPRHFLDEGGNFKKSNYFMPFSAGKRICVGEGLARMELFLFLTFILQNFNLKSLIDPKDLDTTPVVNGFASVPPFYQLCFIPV

Cytochrome P450 2C9 = Cytochrome P450 2C9 (Homo sapiens, UniProt P11712); test: Inhibition of CYP2C9 in human liver microsomes; type: ADME
Sequence of Cytochrome P450 2C9 (P11712 whole entry): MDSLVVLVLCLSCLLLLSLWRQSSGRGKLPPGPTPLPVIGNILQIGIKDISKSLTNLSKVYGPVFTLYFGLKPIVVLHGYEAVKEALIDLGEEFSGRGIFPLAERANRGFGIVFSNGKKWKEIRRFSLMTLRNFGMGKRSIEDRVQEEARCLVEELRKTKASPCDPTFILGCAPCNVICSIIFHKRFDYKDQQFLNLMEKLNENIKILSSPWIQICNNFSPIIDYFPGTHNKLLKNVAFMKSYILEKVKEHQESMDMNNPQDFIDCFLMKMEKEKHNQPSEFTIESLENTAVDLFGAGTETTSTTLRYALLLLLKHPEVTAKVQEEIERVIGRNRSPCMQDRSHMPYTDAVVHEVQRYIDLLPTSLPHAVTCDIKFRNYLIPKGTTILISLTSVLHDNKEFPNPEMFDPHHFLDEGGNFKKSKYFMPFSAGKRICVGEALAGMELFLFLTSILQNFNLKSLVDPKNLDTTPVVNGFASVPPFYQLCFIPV

Cytochrome P450 3A4 = Cytochrome P450 3A4 (Homo sapiens, UniProt P08684); test: Inhibition of CYP3A4 in human liver microsomes; type: ADME
Sequence of Cytochrome P450 3A4 (P08684 whole entry): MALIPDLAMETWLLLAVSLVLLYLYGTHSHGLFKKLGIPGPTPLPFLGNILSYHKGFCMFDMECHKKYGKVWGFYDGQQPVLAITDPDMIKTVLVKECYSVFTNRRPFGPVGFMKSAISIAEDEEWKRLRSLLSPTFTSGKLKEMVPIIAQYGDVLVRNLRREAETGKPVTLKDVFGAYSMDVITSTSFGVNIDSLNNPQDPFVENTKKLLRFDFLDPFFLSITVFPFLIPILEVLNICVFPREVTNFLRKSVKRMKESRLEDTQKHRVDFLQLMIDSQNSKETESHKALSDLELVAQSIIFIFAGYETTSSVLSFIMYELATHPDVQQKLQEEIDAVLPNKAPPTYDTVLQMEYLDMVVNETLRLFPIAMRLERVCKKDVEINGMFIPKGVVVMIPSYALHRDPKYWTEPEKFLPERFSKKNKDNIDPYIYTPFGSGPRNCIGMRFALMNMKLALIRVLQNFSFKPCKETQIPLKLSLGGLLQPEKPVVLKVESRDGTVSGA

[4] = Clearance in Sprague-Dawley rat plasma at 3 mg/kg, iv or 10 mg/kg, po by liquid chromatography-tandem mass spectrometry analysis; type: ADME, organism-based
Method in brief: (§1)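 Fasted male SD rats given a single dose, iv 3 mg/kg in 20% 2-hydroxypropyl-β-cyclodextrin or po 10 mg/kg in 0.5% methylcellulose with 0.1% Tween80. Tail-vein blood taken at time points and spun to plasma. Analyte quantified by LC-MS/MS; parameters from non-compartmental analysis.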

Rattus norvegicus [5] = test: Antidiabetic activity in Zucker diabetic rat assessed as reduction in plasma glucose AUC (0 to 2 hrs) at 30 mg/kg, po pretreated for 30 mins followed by glucose challenge by oGTT assay relative to control; type: functional; set-up: scale not given: the % may be the effect or the level left
Method in brief: (§2)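 Male Zucker diabetic fatty and lean rats, 9 weeks old, fasted overnight. Dosed orally in 20 w/v% HP-β-CD; 30 min later given oral glucose at 2 g/kg. Tail-vein plasma glucose followed over 2 h by glucose assay kit. Glucose excursion expressed as ΔAUC 0–2 h versus vehicle; mean ± SE, Welch's t-test.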

[6] = Volume of distribution at steady state in Sprague-Dawley rat plasma at 3 mg/kg, iv by liquid chromatography-tandem mass spectrometry analysis; type: ADME, organism-based; settings: read-out: Vdss; method in brief: as §1
[7] = Oral bioavailability in Sprague-Dawley rat plasma at 10 mg/kg by liquid chromatography-tandem mass spectrometry analysis; type: ADME, organism-based; method in brief: as §1
Cytochrome P450 1A2 = target: T2, Cytochrome P450 1A2 (Homo sapiens, UniProt P05177); test: Inhibition of CYP1A2 in human liver microsomes; type: ADME
T2 sequence (P05177 whole entry): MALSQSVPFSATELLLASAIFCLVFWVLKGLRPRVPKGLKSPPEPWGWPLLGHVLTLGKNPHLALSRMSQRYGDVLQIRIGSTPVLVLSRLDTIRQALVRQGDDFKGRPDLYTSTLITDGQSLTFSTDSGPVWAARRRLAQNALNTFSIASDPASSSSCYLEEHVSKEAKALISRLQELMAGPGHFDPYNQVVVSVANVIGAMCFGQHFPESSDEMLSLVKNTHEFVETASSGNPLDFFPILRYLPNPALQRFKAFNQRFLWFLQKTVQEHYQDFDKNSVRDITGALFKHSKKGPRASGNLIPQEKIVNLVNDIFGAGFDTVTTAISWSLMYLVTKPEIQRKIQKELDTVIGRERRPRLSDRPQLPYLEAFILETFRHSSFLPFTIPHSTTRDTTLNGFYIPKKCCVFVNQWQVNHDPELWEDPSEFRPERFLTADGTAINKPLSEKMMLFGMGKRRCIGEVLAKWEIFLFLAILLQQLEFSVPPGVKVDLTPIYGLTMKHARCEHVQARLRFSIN

Rattus norvegicus [8] = test: Antidiabetic activity in Zucker diabetic rat assessed as reduction in plasma glucose AUC (0 to 2 hrs) at 10 mg/kg, po pretreated for 30 mins followed by glucose challenge by oGTT assay relative to control; type: functional; set-up: scale not given: the % may be the effect or the level left; method in brief: as §2
Cytochrome P450 2D6 = Cytochrome P450 2D6 (Homo sapiens, UniProt P10635); test: Inhibition of CYP2D6 in human liver microsomes; type: ADME
Sequence of Cytochrome P450 2D6 (P10635 whole entry): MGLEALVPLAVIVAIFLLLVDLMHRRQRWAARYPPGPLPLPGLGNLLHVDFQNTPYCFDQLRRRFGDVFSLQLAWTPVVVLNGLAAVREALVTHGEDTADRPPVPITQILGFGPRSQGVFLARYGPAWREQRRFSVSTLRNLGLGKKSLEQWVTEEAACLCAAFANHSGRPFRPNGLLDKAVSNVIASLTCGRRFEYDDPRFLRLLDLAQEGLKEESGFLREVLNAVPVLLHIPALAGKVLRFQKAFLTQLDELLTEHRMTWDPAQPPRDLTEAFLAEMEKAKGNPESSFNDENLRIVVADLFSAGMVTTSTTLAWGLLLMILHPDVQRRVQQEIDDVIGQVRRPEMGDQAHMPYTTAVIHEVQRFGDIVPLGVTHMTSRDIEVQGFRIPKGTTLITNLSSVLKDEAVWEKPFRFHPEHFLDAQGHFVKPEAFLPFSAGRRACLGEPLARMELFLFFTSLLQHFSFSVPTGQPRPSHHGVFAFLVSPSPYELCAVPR

[9] = Half life in Sprague-Dawley rat plasma at 3 mg/kg, iv by liquid chromatography-tandem mass spectrometry analysis; type: ADME, organism-based; method in brief: as §1
[10] = AUC (0 to t) in Sprague-Dawley rat plasma at 10 mg/kg, po by liquid chromatography-tandem mass spectrometry analysis; type: ADME, organism-based; method in brief: as §1

| SMILES | EC50 [1] [µM] | solubility at 24 h [2] [µg/mL] | solubility at 24 h [3] [µg/mL] | further results |
| --- | --- | --- | --- | --- |
| CC(C)OC(=O)N1CCC2(CC1)CC(CCCOc1ccc(S(C)(=O)=O)c(F)c1)C2 | 0.018 | 2.52 (≈ 5.71 µM) | < 0.16 | – |
| CC(C)(C)OC(=O)N1CCC2(CC1)CC(CCCOc1ccc(S(C)(=O)=O)c(F)c1)C2 | 0.009 | – | – | – |
| CCc1cnc(N2CCC3(CC2)CC(CCCOc2ccc(S(C)(=O)=O)cc2F)C3)nc1 | 0.225 | – | – | – |
| CC(C)(C)OC(=O)N1CCC2(CCC(CCCOc3ccc(S(C)(=O)=O)cc3)CC2)CC1 | 2.59 | – | – | – |
| CC(C)(C)COC(=O)N1CCC2(CC1)CC(CCCOc1ccc(S(C)(=O)=O)c(F)c1)C2 | 0.031 | – | – | – |
| CC(C)OC(=O)N1CCC2(CC1)CC(CCCOc1ccc(C(=O)N(C)C3CC3)c(F)c1)C2 | 0.067 | – | – | – |
| CC1(OC(=O)N2CCC3(CC2)CC(CCCOc2ccc(S(C)(=O)=O)c(F)c2)C3)CC1 | 0.013 | 1.27 (≈ 2.8 µM) | < 0.15 | – |
| Cc1ccc(N2CCC3(CC2)CC(CCCOc2ccc(S(C)(=O)=O)cc2)C3)nc1 | 0.348 | – | – | – |
| CC(C)OC(=O)N1CCC2(CC1)CC(CCCOc1ccc(S(C)(=O)=O)cc1)C2 | 0.07 | 7.09 (≈ 16.7 µM) | 0.17 (≈ 0.401 µM) | – |
| CCc1cnc(N2CCC3(CC2)CC(CCCOc2ccc(S(C)(=O)=O)c(F)c2)C3)nc1 | 0.123 | – | – | – |
| CC(C)(C)OC(=O)N1CCC2(CC1)CC(CCCOc1ccc(S(C)(=O)=O)cc1F)C2 | 0.025 | – | – | – |
| CC(C)(C)OC(=O)N1CCC2(CC1)CC2CCOc1ccc(S(C)(=O)=O)cc1 (stereo unspecified) | 2.39 | – | – | – |
| CC(C)OC(=O)N1CCC2(CC1)CC(CCCOc1ccc(C(=O)N3CC(O)C3)c(F)c1)C2 | 0.04 | – | 1.89 (≈ 4.09 µM) | IC50 (Cytochrome P450 2C19; read-out: IC50): < 10 µM; IC50 (Cytochrome P450 2C9; read-out: IC50): < 10 µM |
| CC(C)OC(=O)N1CCC2(CC1)CC(CCCOc1ccc(C(=O)N3CCC3)c(F)c1)C2 | 0.034 | – | 3.43 (≈ 7.68 µM) | IC50 (Cytochrome P450 2C19; read-out: IC50): < 10 µM; IC50 (Cytochrome P450 2C9; read-out: IC50): < 10 µM |
| CC(C)(C)OC(=O)N1CCC2(CC1)CC(CCCOc1ccc(S(C)(=O)=O)cc1)C2 | 0.014 | 3.48 (≈ 7.95 µM) | < 0.13 | – |
| CC(C)(C)OC(=O)N1CCC2(CC1)CC2CCCOc1ccc(S(C)(=O)=O)cc1 (stereo unspecified) | 0.83 | – | – | – |
| CC(C)OC(=O)N1CCC2(CC1)CC(CCCOc1ccc(C(=O)NC3CC3)nc1)C2 | 0.047 | – | 2.11 (≈ 4.91 µM) | – |
| CC(C)OC(=O)N1CCC2(CC1)CC(CCCOc1ccc(C(=O)NCC(N)=O)c(F)c1)C2 | 0.048 | 18.4 (≈ 39.7 µM) | 1.77 (≈ 3.82 µM) | IC50 (Cytochrome P450 3A4): Not Active; clearance [4]: 15.5 mL/min/kg; Activity (Rattus norvegicus [5]): 40.2%; Vd [6]: 1.01 L/kg; bioavailability [7]: 88.6%; IC50 (Cytochrome P450 1A2): Not Active; Activity (Rattus norvegicus [8]): 34%; IC50 (Cytochrome P450 2D6): Not Active; IC50 (Cytochrome P450 2C19): Not Active; half-life [9]: 50.5 min; AUC(0-t) [10]: 9510 ng·h/mL; IC50 (Cytochrome P450 2C9): Not Active |
| CC(C)c1noc(N2CCC3(CC2)CC(CCCOc2ccc(S(C)(=O)=O)cc2)C3)n1 | 0.035 | 2.51 (≈ 5.61 µM) | < 0.13 | – |
| CC(C)OC(=O)N1CCC2(CC1)CC(CCCOc1ccc(C(=O)N3CCCC3)c(F)c1)C2 | 0.029 | 92.4 (≈ 201 µM) | 3.85 (≈ 8.36 µM) | IC50 (Cytochrome P450 1A2; read-out: IC50): < 10 µM; IC50 (Cytochrome P450 2C19; read-out: IC50): < 10 µM; IC50 (Cytochrome P450 2C9; read-out: IC50): < 10 µM |
| CC(C)(C)OC(=O)N1CCC2(CCC(CCOc3ccc(S(C)(=O)=O)cc3)CC2)CC1 | 0.055 | – | – | – |
| CC(C)(C)OC(=O)N1CCC2(CC1)CC(CCOc1ccc(S(C)(=O)=O)cc1)C2 | 0.183 | – | – | – |
| CC(C)OC(=O)N1CCC2(CC1)CC(CCCOc1ccc(C(N)=O)c(F)c1)C2 | 0.052 | – | – | – |
| CC(C)OC(=O)N1CCC2(CC1)CC(CCCOc1ccc(C(=O)NC3CC3)c(F)c1)C2 | 0.008 | 8.58 (≈ 19.2 µM) | 0.21 (≈ 0.47 µM) | – |
| CC(C)OC(=O)N1CCC2(CC1)CC(CCCOc1ccc(C(=O)NC3CC3)cn1)C2 | 0.063 | – | 2.24 (≈ 5.21 µM) | – |
| CC(C)(C)OC(=O)N1CCC2(CC1)CC(CCCCOc1ccc(S(C)(=O)=O)cc1)C2 | 0.154 | – | – | – |
| CCc1cnc(N2CCC3(CC2)CC(CCCOc2ccc(S(C)(=O)=O)cc2)C3)nc1 | 0.031 | 0.64 (≈ 1.44 µM) | < 0.12 | – |
| CS(=O)(=O)c1ccc(OCCCC2CC3(CCN(C(=O)OC4CCCC4)CC3)C2)cc1F | 0.023 | 7.65 (≈ 16.4 µM) | < 0.14 | – |
